The subject of this test is A549 cells. The test is described as follows: MTT cell viability, antiproliferative action on A549 cells. The following applies: Homo sapiens, A549, 72 h, read-out: % cell viability. Format: cell-based. The essentials: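 A549 cells in DMEM with 10% FBS and 1% penicillin-streptomycin (37 °C, 5% CO₂) were grown to 90% confluence, seeded at 2.5 × 10⁴ cells/mL in 96-well plates and left 24 h. Dosing solutions at 25, 50 and 100 µg/mL in PBS/0.2% DMSO were added in triplicate, followed by 72 h incubation. MTT (5 mg/mL) was added for 4 h, then acid-isopropanol overnight. A570/620 was read; viability was blank-corrected relative to untreated controls.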

Each structure is given as a SMILES string.

Take `CC(=O)O[C@H]1C(=O)[C@@]2(C)[C@H]([C@H](OC(=O)c3ccccc3)[C@]3(O)C[C@H](OC(=O)[C@H](O)[C@@H](NC(=O)c4ccccc4)c4ccccc4)C(C)=C1C3(C)C)[C@]1(OC(C)=O)CO[C@@H]1C[C@@H]2O` [PTX, paclitaxel]: the viability at 25 µg/mL was determined as 31.2%, the viability at 50 µg/mL was 26.5% and the viability at 100 µg/mL worked out at 20.2%.

As a reminder, the viability is a read-out of living cells in per cent, often relative to untreated cells.

(Values after publication PMC10785664 (ACS Omega, 2023).)
